ChEMBL document CHEMBL4732101, “Novel quinolone-based potent and selective HDAC6 inhibitors: Synthesis, molecular modeling studies and biological investigation” (Eur J Med Chem, 2021)
Activity calls are given as the source filed them. No cut-off for these calls is given here.

Legend:
Histone deacetylase 8 = target: T1, Histone deacetylase 8 (Homo sapiens, UniProt Q9BY41); experiment: Inhibition of recombinant human HDAC8 using Fluor-de-Lys as substrate measured after 1 hr by fluorescence assay
T1 sequence (Q9BY41 whole entry): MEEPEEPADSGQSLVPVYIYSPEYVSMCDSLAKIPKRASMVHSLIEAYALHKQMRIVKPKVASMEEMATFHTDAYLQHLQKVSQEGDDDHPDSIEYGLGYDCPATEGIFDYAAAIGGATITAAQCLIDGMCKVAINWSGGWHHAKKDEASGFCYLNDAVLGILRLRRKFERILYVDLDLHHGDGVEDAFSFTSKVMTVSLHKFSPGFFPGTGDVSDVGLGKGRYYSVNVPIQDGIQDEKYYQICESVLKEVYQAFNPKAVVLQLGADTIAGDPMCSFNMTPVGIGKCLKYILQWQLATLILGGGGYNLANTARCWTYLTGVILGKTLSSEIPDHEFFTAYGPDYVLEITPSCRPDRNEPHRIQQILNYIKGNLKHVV

U-937 [1] = experiment: Cytotoxicity against human U-937 cells assessed as reduction in cell viability measured after 48 hrs by MTT assay; assay type: functional, cell-based; conditions: U-937, 48 h
In short: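 U937 cells grown in RPMI-1640 with 10% FBS, 2 mM L-glutamine and penicillin-streptomycin. 2.5×10^4 cells/well treated in triplicate at 50, 25, 10, 5 and 1 µM for 12, 24 or 48 h. MTT 0.5 mg/ml added for 3 h, plate centrifuged 5 min at 1200 rpm, crystals dissolved in isopropanol, A570 read. IC50 derived from the concentration series.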

HCT-116 [2] = experiment: Cytotoxicity against human HCT-116 cells assessed as cell viability measured after 48 hrs by MTT assay relative to control; assay type: functional
In short: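 HCT-116 cells grown in DMEM with 10% FBS, 2 mM L-glutamine and antibiotics. 2.5×10^4 cells/well treated in triplicate at 50, 25, 10, 5 and 1 µM for 12, 24 or 48 h. Then MTT 0.5 mg/ml for 3 h, supernatant removed, formazan dissolved in isopropanol, absorbance read at 570 nm. IC50 derived from the concentration series.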

HCT-116 [3] = experiment: Induction of apoptosis in human HCT-116 cells assessed as increase in PARP cleavage at 10 uM measured after 24 hrs by Western blot analysis; assay type: functional, cell-based
In short: (§1)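 HCT-116 or U937 cells treated at 10 µM for 12 and 24 h. […] Western blot used 40 µg total protein or 5 µg acid-extracted histone. Blots probed for cleaved PARP, acetylated tubulin, H3K9/14ac and Hsp90(AcLys294), normalized to GAPDH or H4. Compared with control cells by one-way ANOVA and Dunnett's test.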

U-937 [4] = experiment: Induction of apoptosis in human U-937 cells assessed as increase in PARP cleavage at 10 uM measured after 24 hrs by Western blot analysis; assay type: functional, cell-based; in short: as §1
[5] = target: T2, Protein deacetylase HDAC6 (Homo sapiens) (UniProt Q9UBN7); experiment: Inhibition of HDAC6 in human HCT-116 cells assessed as increase in alpha-tubulin acetylation at 10 uM measured after 12 to 24 hrs by Western blot analysis relative to control; assay type: cell-based; conditions: time 12-24 hrs; in short: as §1
T2 sequence (whole entry): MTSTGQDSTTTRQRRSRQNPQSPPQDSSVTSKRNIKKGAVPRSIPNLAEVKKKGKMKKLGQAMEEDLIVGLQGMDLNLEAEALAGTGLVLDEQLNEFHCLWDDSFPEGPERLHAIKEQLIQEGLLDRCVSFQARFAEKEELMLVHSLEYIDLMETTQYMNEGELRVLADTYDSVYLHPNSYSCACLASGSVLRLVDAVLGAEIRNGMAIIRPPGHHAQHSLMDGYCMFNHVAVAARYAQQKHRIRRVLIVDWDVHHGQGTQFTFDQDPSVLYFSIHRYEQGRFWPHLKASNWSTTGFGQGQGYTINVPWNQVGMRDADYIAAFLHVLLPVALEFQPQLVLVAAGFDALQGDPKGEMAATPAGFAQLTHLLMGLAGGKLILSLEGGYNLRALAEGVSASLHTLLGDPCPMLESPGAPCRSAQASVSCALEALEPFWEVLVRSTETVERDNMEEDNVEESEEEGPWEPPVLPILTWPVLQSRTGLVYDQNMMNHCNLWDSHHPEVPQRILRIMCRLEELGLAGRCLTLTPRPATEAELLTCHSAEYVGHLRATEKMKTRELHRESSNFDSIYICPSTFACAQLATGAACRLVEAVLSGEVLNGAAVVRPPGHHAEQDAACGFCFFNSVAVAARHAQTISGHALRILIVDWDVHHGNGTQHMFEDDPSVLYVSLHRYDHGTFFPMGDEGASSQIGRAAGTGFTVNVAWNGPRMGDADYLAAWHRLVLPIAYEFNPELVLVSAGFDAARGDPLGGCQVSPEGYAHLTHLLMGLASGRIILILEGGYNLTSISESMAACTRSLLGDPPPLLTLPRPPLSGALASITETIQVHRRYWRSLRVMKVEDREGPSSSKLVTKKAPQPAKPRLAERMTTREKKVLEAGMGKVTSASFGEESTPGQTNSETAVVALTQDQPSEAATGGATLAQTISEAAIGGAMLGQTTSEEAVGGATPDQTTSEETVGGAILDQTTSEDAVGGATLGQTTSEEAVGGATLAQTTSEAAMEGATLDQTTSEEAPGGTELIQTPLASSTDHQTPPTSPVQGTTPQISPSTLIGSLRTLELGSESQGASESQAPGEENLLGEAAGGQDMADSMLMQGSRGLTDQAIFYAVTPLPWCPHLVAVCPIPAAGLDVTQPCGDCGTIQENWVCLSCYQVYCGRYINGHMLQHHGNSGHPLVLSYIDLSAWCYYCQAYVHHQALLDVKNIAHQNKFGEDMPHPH

[6] = Inhibition of HDAC1/2/3/8 in human HCT-116 cells assessed as increase in H3K9/14 acetylation at 10 uM measured after 12 to 24 hrs by Western blot analysis relative to control; assay type: cell-based; conditions: hct-116, 10 µM, time 12-24 hrs; in short: as §1
[7] = target: T2, Protein deacetylase HDAC6 (Homo sapiens); experiment: Inhibition of HDAC6 in human HCT-116 cells assessed as increase in Hsp90(AcLys294) acetylation at 10 uM measured after 12 to 24 hrs by Western blot analysis; assay type: cell-based; conditions: time 12-24 hrs; in short: as §1
[8] = Solubility of compound in pH 3 buffer at 250 uM measured after 24 hrs by HPLC/UV/DAD method; assay type: physicochemical; conditions: pH 3, 24 h
In short: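 10 mM DMSO stock diluted to 250 µM (2.5% DMSO) in 50 mM acetic acid, pH 3.0, and shaken 24 h at 25 °C. For solubility, samples filtered, diluted 1:2, quantified by HPLC-UV at 254 nm against a standard. For stability, percent remaining taken as the 24 h peak area over the T0 peak area. Triplicate analyses averaged.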

[9] = Mutagenicity in Salmonella typhimurium TA98 at 5 to 230 uM measured after 90 mins in presence of rat liver S9 fraction by Ames test; assay type: toxicity, subcellular; conditions: salmonella enterica subsp. enterica serovar typhimurium, s9, 1.5 h, dose 5-230 µM
[10] = Mutagenicity in Salmonella typhimurium TA100 at 5 to 230 uM measured after 90 mins in absence of rat liver S9 fraction by Ames test; assay type: toxicity; conditions: salmonella enterica subsp. enterica serovar typhimurium, s9, 1.5 h, dose 5-230 µM

## CCN(CC)Cc1ccc(Cn2c(=O)c(OCc3ccc(C(=O)NO)cc3)c(-c3cccnc3)c3ccccc32)cc1
Histone deacetylase 8
  IC50: 0.49 µM
Histone deacetylase 8; human, 1 h
  Kapp: 0.4 µM
U-937 [1]
  IC50: 45.5 µM
HCT-116 [2]
  Activity: 10%
HCT-116 [3]
  Activity: Active
U-937 [4]
  Activity: Active
[5]
  fold change (FC): > 9
[6]
  fold change (FC): > 6
[7]
  inhibition: Active
[8]
  solubility: Soluble
[9]
  Activity: Non-Toxic
[10]
  Activity: Non-Toxic
